In publication PMC7194030 (Science translational medicine, 2019):
Counter-ions that a name gives are not always drawn. Like-named read-outs stand apart in the source and are kept apart here.

Experiments:
murine BFU-Es [1] = assay: Mouse BFU-E culture system; type: cell-based; settings: for BFU-E expansion: purified murine fetal liver BFU-Es, cell numbers counted days 0 to 9; for Percentage of Ter119+ cells with or without compound: day 14 of culture, flow cytometry
Outline: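 Cells are counted from day 0 to day 9 (three distinct samples; two-way ANOVA). At end of culture, cells are stained with anti-Ter119 and Ter119+ percentage is measured by flow cytometry (three samples; one-tailed t test).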

BFU-Es = assay: cAMP assay in BFU-Es; type: cell-based, mouse; settings: PD102807 3 nM, forskolin 10 μM, 45 min
Outline: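 Sorted murine fetal-liver BFU-Es are exposed for 45 min to DMSO, 3 nM test compound, or 10 μM forskolin. Cells are lysed in 0.1 M HCl (20 min, room temperature) and cleared at 15,000g for 10 min. Samples are neutralized, acetylated, and run in a competitive cAMP immunoassay (antibody, then cAMP-HRP, 1 h each; HRP developer 1 h). The reaction is stopped with 1 M HCl and read at OD 450 nm.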

[2] = target: human recombinant CHRM4 receptor (Homo sapiens, UniProt P08173); settings: protein binding assay, IC50 on CHRM1-5
C57bl/6 mice [3] = settings: in vivo
CFU-E = assay: Mouse CFU-E culture system; type: cell-based
human CD34+ HSPC = assay: Human CD34+ HSPC erythroid differentiation culture system; type: cell-based; settings: for Formation of BFU-E colonies: human CD34+ HSPC; for Erythroid cell expansion: human CD34+ HSPC from healthy donors
murine BFU-Es [4] = assay: RNA-seq of cultured BFU-Es; type: cell-based, mouse; settings: 100 μM oxyphenonium bromide or 3 nM PD102807
Outline: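 BFU-Es FACS-sorted from E14.5 mouse fetal liver and cultured at 37°C in serum-free SFEM II with SCF, EPO, IGF-1 and dexamethasone. Treatments: test compound (100 μM or 3 nM), 100 nM dexamethasone, or DMSO. RNA extracted with a column kit, Illumina libraries prepared, sequenced on HiSeq 2500. Three to six replicates.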

[5] = test system: CD34+ cells from patients with MDS; assay: Erythroid differentiation culture of CD34+ cells from patients with MDS; type: cell-based, human
Outline: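 MDS patient CD34+ cells (eight patients) are cultured in SFEM with rhSCF 20 ng/ml, rhIL-3 5 ng/ml, EPO 1 U/ml and dexamethasone 1 nM, with DMSO or 3 nM test compound. Read-outs: relative cell expansion, CD235a+ fraction by flow cytometry, annexin V apoptosis, and May-Grünwald–Giemsa cytospin morphology. One-tailed t test.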

[6] = test system: Mx1-Cre Srsf2P95H/WT MDS mice; type: in vivo; settings: for BFU-E self-renewal (splenic BFU-E colonies): daily treatment
C57bl/6 mice [7] = assay: Pharmacodynamics study; type: in vivo, mouse
Outline: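 PHZ hemolytic anemia model: female C57bl/6 mice, 8–10 weeks old, randomised to groups and given test compound at different doses or DMSO control intraperitoneally every day. Anemia induced with intraperitoneal PHZ (60 mg/kg). Complete blood counts taken. 7 to 10 mice per group.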

murine BFU-Es [8] = assay: BFU-E colony formation assay of cultured murine BFU-Es; type: cell-based, mouse; settings: colonies counted on day 9 of colony formation assay
Outline: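 BFU-Es (lin−Ter119−CD16/CD32−Sca-1−CD41−c-Kit+CD71/Cd24a10%low) are FACS-sorted from E14.5 C57bl/6 fetal liver. Cells are then plated in MethoCult SF M3436, and colonies are counted on day 9. Nine distinct samples; one-tailed t test.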

Sequence of human recombinant CHRM4 receptor (P08173 whole entry): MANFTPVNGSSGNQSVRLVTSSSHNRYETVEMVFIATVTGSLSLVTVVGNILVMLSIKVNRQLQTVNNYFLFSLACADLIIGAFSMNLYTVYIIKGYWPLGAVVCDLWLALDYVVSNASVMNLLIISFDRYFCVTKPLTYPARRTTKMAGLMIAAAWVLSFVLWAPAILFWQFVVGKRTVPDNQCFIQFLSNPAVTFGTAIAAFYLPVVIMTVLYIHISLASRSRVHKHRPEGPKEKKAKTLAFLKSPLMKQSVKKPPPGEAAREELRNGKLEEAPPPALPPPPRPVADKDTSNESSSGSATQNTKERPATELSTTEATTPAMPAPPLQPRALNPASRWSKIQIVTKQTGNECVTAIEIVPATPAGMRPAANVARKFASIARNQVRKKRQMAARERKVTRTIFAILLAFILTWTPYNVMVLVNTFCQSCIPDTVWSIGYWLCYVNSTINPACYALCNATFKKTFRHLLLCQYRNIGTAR

Compound: C=C[C@@]1(C)CC(=O)[C@]2(O)[C@@]3(C)[C@@H](O)CCC(C)(C)[C@@H]3[C@H](O)[C@H](OC(C)=O)[C@@]2(C)O1 [forskolin]
- BFU-E expansion (murine BFU-Es [1]): promoted BFU-E expansion
- cAMP concentration in BFU-Es relative to DMSO (BFU-Es): increased in concentration

Compound: CCOC(=O)c1c(C)[nH]c2ccc3c(c12)CN1CCc2cc(OC)ccc2C1O3 (stereo not shown) [PD102807]
- Selectivity for CHRM4 over other muscarinic acetylcholine receptors [2]: selectively inhibits CHRM4 over other muscarinic acetylcholine receptors
- Maximal tolerated dose (C57bl/6 mice [3]; mouse): 100 mg/kg
- CFU-E proliferation (CFU-E): no effect
- Percentage of Ter119+ cells with or without compound (murine BFU-Es [1]): no difference
- BFU-E expansion (murine BFU-Es [1]): promoted BFU-E expansion at nanomolar concentrations
- cAMP concentration in BFU-Es relative to DMSO (BFU-Es): increased in concentration
- Formation of BFU-E colonies (human CD34+ HSPC): increased formation of BFU-E colonies
- Erythroid cell expansion (human CD34+ HSPC): expanded erythroid cells
- BFU-E gene signature expression (murine BFU-Es [4]): up-regulated a gene signature characteristic of BFU-Es
- Cell survival or differentiation with and without compound ([5]; 3 nM PD102807): no difference
- Production of erythroid cells ([5]; 3 nM PD102807, eight patients): increased production of erythroid cells
- Tolerability in vivo ([6]; MDS mice): well tolerated
- Weight loss, liver or kidney function ([6]; MDS mice): no substantial effects
- White blood cell or platelet production ([6]; MDS mice): no influence
- BFU-E self-renewal (splenic BFU-E colonies) ([6]; MDS mice): promoted BFU-E self-renewal
- Anti-anemia minimal effective dose (C57bl/6 mice [7]): 100 mg/kg

Compound: Cc1ccccc1C(OCCN(C)C)c1ccccc1 (stereo not shown) [orphenadrine citrate]
- BFU-E expansion (murine BFU-Es [1]): triggered BFU-E expansion
- BFU-E self-renewal (splenic BFU-E colonies) ([6]; MDS mice): promoted BFU-E self-renewal
- Tolerability in vivo ([6]; mouse, in vivo): well tolerated
- White blood cell or platelet production ([6]; mouse, in vivo): no influence
- Anti-anemia minimal effective dose (C57bl/6 mice [7]): 100 mg/kg

Compound: CCCCCCOC(=O)[C@]1(O)C[C@@H]2O[C@@]1(C)n1c3ccccc3c3c4c(c5c6ccccc6n2c5c31)C(=O)NC4 [KT5720]
- Effect on CHRM4 antagonist-induced BFU-E expansion (murine BFU-Es [1]; 2 μM KT5720 with 3 nM PD102807, day 9): blocked CHRM4 antagonist–induced BFU-E expansion

Compound: CC[N+](C)(CC)CCOC(=O)C(O)(c1ccccc1)C1CCCCC1 (stereo not shown) [oxyphenonium bromide]
- Formation of BFU-E colonies (murine BFU-Es [8]): increased formation of BFU-E colonies
- Maximal tolerated dose (C57bl/6 mice [3]; female, C57bl/6, mouse, 7 days): 50 mg/kg
- BFU-E expansion and erythrocyte production (murine BFU-Es [1]; 100 μM oxyphenonium bromide): prolonged expansion resulting in increased production of erythrocytes
- Percentage of Ter119+ cells with or without compound (murine BFU-Es [1]): no difference
- BFU-E expansion (murine BFU-Es [1]): triggered BFU-E expansion
- Formation of BFU-E colonies (human CD34+ HSPC): increased formation of BFU-E colonies
- Erythroid cell expansion (human CD34+ HSPC): expanded erythroid cells
- BFU-E gene signature expression (murine BFU-Es [4]): up-regulated a gene signature characteristic of BFU-Es
- BFU-E self-renewal (splenic BFU-E colonies) ([6]; MDS mice): promoted BFU-E self-renewal
- Anti-anemia minimal effective dose (C57bl/6 mice [7]): 25 mg/kg
